These results are taken from ChEMBL document CHEMBL1124657, “Retinobenzoic acids. 2. Structure-activity relationships of chalcone-4-carboxylic acids and flavone-4'-carboxylic acids” (1989).

SMILES strings stand for the structures. Active and inactive are the calls of the source. The rule behind the calls is not given here.

Test [1] deals with HL-60. Nature of the test: Activity relative to retinoic acid in differentiating promyelocytic leukemic HL-60 cells. It is filed as functional, Homo sapiens.
In test [2] the test system is HL-60. Nature of the test: Differentiation inducing activity towards human promyelocytic leukemia cell line HL-60 assayed by nitroblue tetrazolium reduction. Conditions: read-out: ED50 (the source's name). The class given is functional. The essentials: (§1)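 HL-60 cells in RPMI1640 with 5% FCS at 37 °C, 5% CO₂; seeded about 8 × 10⁴ cells/mL and exposed 4 days to compounds from 0.2 mM ethanol stock (final ethanol below 0.5%; ethanol-only controls). Retinoic acid run concurrently. NBT reduction: 20 min at 37 °C with 0.2% NBT and TPA 200 ng/mL in PBS/medium. Formazan-positive cells counted among at least 200 cells. Wright-Giemsa morphology also scored. Five orders of concentration covered, at least three repeats. ED50 taken from NBT data.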

Test [3] relates to HL-60. Nature of the test: Differentiation inducing activity towards human promyelocytic leukemia cell line HL-60 by nitroblue tetrazolium reduction assay; IA is Inactive. It is filed as functional, cell-based. Put shortly: as §1
Test [4] deals with HL-60. Nature of the test: Differentiation inducing activity towards human promyelocytic leukemia cell line HL-60 by nitroblue tetrazolium reduction assay;IA is inactive. It is filed as functional, cell-based. The essentials:
as §1

Test [5] concerns HL-60. Nature of the test: Differentiation inducing activity towards human promyelocytic leukemia cell line HL-60 by nitroblue tetrazolium reduction assay;IA is Inactive. The class given is functional, cell-based. The essentials:
as §1

In turn, `CC1(C)CCC(C)(C)c2cc(/C(O)=C/C(=O)c3ccc(C(=O)O)cc3)c(O)cc21` had a Relative activity in the test with HL-60 [1] of 7.6. For the same molecule, in the test with HL-60 [2], the EC50 was 0.063 nM.

Consider `CC(C)(C)c1ccc(/C(O)=C/C(=O)c2ccc(C(=O)O)cc2)c(O)c1`, for which, in the test on HL-60 [1], the Relative activity worked out at 0.0023. The EC50 in the test with HL-60 [2] is 560 nM.

As for `CC1(C)CCOc2cc3c(=O)cc(-c4ccc(C(=O)O)cc4)oc3cc21`, the Relative activity in the test on HL-60 [1] came out at 0.017. The EC50 with HL-60 [2] was 250 nM.

Regarding `COC(=O)c1ccc(/C=C/C(=O)c2ccc3c(c2)C(C)(C)CCC3(C)C)cc1`, in the test on HL-60 [1], the Relative activity came to 0.043. Moreover, in the test on HL-60 [2], the EC50 came to 30 nM.

`COC(=O)c1ccc(-c2cc(=O)c3cc4c(cc3o2)C(C)(C)CCC4(C)C)cc1` had a Relative activity in the test with HL-60 [1] of 8.5. The EC50 with HL-60 [2] was found to be 0.48 nM.

In the test with HL-60 [1], `CCc1ccc(C(=O)/C=C/c2ccc(C(=O)O)cc2)cc1CC` came in with a Relative activity of 0.0083. For the same molecule, the EC50 with HL-60 [2] is 170 nM.

For the molecule `O=C(O)c1ccc(C(=O)/C=C(\O)c2ccccc2O)cc1`, the ED50 result with HL-60 [3] was “inactive”.

In the test with HL-60 [1], `CC1(C)CCC(C)(C)c2cc(C(=O)/C=C/c3cccc(C(=O)O)c3)ccc21` displayed a Relative activity of less than 0.0001. Further, the EC50 in the test with HL-60 [2] was more than 1000 nM.

On to `CC(C)(C)c1cccc(C(=O)/C=C/c2ccc(C(=O)O)cc2)c1`, for which the Relative activity in the test on HL-60 [1] is 0.0081. Also, in the test with HL-60 [2], the EC50 worked out at 160 nM.

`CC1(C)CCC(C)(C)c2cc(C(=O)/C=C/c3ccc(C(N)=O)cc3)ccc21`: in the test on HL-60 [1], the Relative activity was less than 0.0001. The EC50 with HL-60 [2] is more than 1000 nM.

As for `CC1(C)CCC(C)(C)c2cc(C(=O)/C=C/c3ccc(C(=O)O)cc3)ccc21`, in the test on HL-60 [1], the Relative activity was 2.8. Further, in the test on HL-60 [2], the EC50 is 0.64 nM.

As to `COc1ccc(C(=O)/C=C/c2ccc(C(=O)O)cc2)cc1OC`, in the test with HL-60 [3], the ED50 entry was “inactive”.

On to `CC(C)(C)c1ccc2c(=O)cc(-c3ccc(C(=O)O)cc3)oc2c1`, for which, in the test with HL-60 [1], the Relative activity was found to be 0.0058. For the same molecule, the EC50 in the test on HL-60 [2] turned out to be 480 nM.

In turn, `CC1(C)CCC(C)(C)c2cc3c(=O)cc(-c4ccc(C(=O)O)cc4)oc3cc21` displayed a Relative activity in the test on HL-60 [1] of 27.4. In the test with HL-60 [2], the EC50 turned out to be 0.046 nM.

Regarding `CC1(C)CCC(C)(C)c2cc(C(=O)/C=C/c3ccc(C(=O)Cl)cc3)ccc21`, in the test on HL-60 [1], the Relative activity amounted to 0.52. Also, in the test with HL-60 [2], the EC50 stood at 3.3 nM.

`CC1(C)CCC(C)(C)c2cc3c(=O)c(O)c(-c4ccc(C(=O)O)cc4)oc3cc21` displayed a Relative activity in the test with HL-60 [1] of 1.25. The EC50 with HL-60 [2] stood at 1.2 nM.

As for `O=C(O)c1ccc(-c2cc(=O)c3ccccc3o2)cc1`, the ED50 result with HL-60 [4] is “inactive”.

`Cc1cc2c(cc1C(=O)/C=C/c1ccc(C(=O)O)cc1)C(C)(C)CCC2(C)C` came in with a Relative activity with HL-60 [1] of 2.1. Besides, the EC50 with HL-60 [2] came out at 0.54 nM.

In the case of `CC1=C(/C=C/C(C)=C/C=C/C(C)=C/C(=O)O)C(C)(C)CCC1` [TRETINOIN], the Relative activity in the test on HL-60 [1] was determined as 1. For the same molecule, in the test with HL-60 [2], the EC50 was determined as 2.4 nM.

Take `CC1(C)CCSc2ccc(C(=O)/C=C/c3ccc(C(=O)O)cc3)cc21`: the Relative activity in the test on HL-60 [1] was less than 0.0001. The EC50 in the test with HL-60 [2] is more than 1000 nM.

Turning to `O=C(O)c1ccc(/C=C/C(=O)c2ccccc2)cc1`, the ED50 result with HL-60 [3] was “inactive”.

With `CC1(C)CCC(C)(C)c2cc(C(=O)/C=C/c3ccc(C(=O)O)c(O)c3)ccc21`, the Relative activity with HL-60 [1] is on record as 0.88. The EC50 with HL-60 [2] was found to be 1.7 nM.

For the molecule `CC1(C)CCOc2ccc(C(=O)/C=C/c3ccc(C(=O)O)cc3)cc21`, in the test on HL-60 [1], the Relative activity is less than 0.0001. For the same molecule, the EC50 with HL-60 [2] was more than 1000 nM.

Regarding `CC(C)(C)c1ccc(C(C)(C)C)c(C(=O)/C=C/c2ccc(C(=O)O)cc2)c1`, in the test on HL-60 [1], the Relative activity stood at 0.021. For the same molecule, the EC50 in the test on HL-60 [2] turned out to be 45 nM.

`CC1(C)CCOc2c(C(=O)/C=C/c3ccc(C(=O)O)cc3)cccc21`: in the test on HL-60 [1], the Relative activity is given as 0.0077. Moreover, the EC50 in the test on HL-60 [2] was determined as 690 nM.

Consider `Cc1ccc(/C=C/C(=O)c2ccc3c(c2)C(C)(C)CCC3(C)C)cc1`, for which the ED50 entry in the test with HL-60 [5] is “inactive”.

Molecule `CCCCOC(=O)c1ccc(/C=C/C(=O)c2ccc3c(c2)C(C)(C)CCC3(C)C)cc1` returned a Relative activity in the test with HL-60 [1] of 0.063. Also, in the test on HL-60 [2], the EC50 worked out at 27 nM.

In turn, `CC(C)(C)c1cc(C(=O)/C=C/c2ccc(C(=O)O)cc2)cc(C(C)(C)C)c1` had a Relative activity in the test with HL-60 [1] of 6.4. Also, the EC50 with HL-60 [2] was 0.21 nM.

`COc1c(-c2ccc(C(=O)O)cc2)oc2cc3c(cc2c1=O)C(C)(C)CCC3(C)C` came in with a Relative activity in the test with HL-60 [1] of less than 0.0001. Further, the EC50 in the test on HL-60 [2] was more than 1000 nM.

In the test with HL-60 [1], `CC(C)(C)c1ccc(O)c(/C(O)=C/C(=O)c2ccc(C(=O)O)cc2)c1` gave a Relative activity of less than 0.0001. In addition, in the test on HL-60 [2], the EC50 was more than 1000 nM.

As for `COc1cc2c(cc1C(=O)/C=C/c1ccc(C(=O)O)cc1)C(C)(C)CCC2(C)C`, in the test on HL-60 [1], the Relative activity turned out to be 0.35. The EC50 with HL-60 [2] came out at 3.9 nM.

In the case of `CC(C)(C)c1ccc(C(=O)/C=C/c2ccc(C(=O)O)cc2)cc1`, in the test with HL-60 [1], the Relative activity was 0.039. Moreover, the EC50 in the test on HL-60 [2] was found to be 28 nM.

For `CC(C)(C)c1ccc2oc(-c3ccc(C(=O)O)cc3)cc(=O)c2c1`, the Relative activity in the test on HL-60 [1] was less than 0.0001. For the same molecule, the EC50 in the test with HL-60 [2] was more than 1000 nM.

`CC(C)c1ccc(C(=O)/C=C/c2ccc(C(=O)O)cc2)cc1C(C)C` had a Relative activity with HL-60 [1] of 1.8. Besides, the EC50 in the test on HL-60 [2] is 0.82 nM.

In the test with HL-60 [1], `CC1(C)CCC(C)(C)c2cc(C(=O)/C=C/c3ccc(C(=O)O)cc3)c(O)cc21` registered a Relative activity of 1.4. Moreover, the EC50 in the test with HL-60 [2] is 0.15 nM.
